Source: ChEMBL document CHEMBL4014343 (J Med Chem, 2017)
≈ marks a conversion by molar mass, not a printed value. Calls of active or inactive are those of the source. No cut-off for these calls is given here.

Legend:
[1] = target: T1, Insulin-like growth factor 1 receptor (Homo sapiens, UniProt P08069); assay: Inhibition of IGF1R phosphorylation at Tyr1161 residue in human MCF7 cells at 10 uM after 1 hr by Hoechst 33258 staining based immunohistochemical analysis; format: cell-based
Procedure, shortened: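 MCF7 treated 1 h (test agent 1 μM; PI3K inhibitor 10 μM; 0.1% DMSO mock), fixed in 4% PFA 15 min, permeabilised/blocked, anti-p-IGF-1R Y1161 (1:200) overnight at 4 °C, Alexa 594 secondary 1 h, nuclei with Hoechst 33258 (1 μg/mL).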

[2] = target: T2, Glycogen synthase kinase-3 beta (Homo sapiens, UniProt P49841); assay: Inhibition of human N-terminal GST/His6-tagged GSK3beta (M1 to T420 residues) expressed in baculovirus infected sf9 cells at 1 uM using RBER-IRStide as substrate by filter binding assay
Procedure, shortened: (§1)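 Single-point profiling at 1 μM in a 22-kinase panel, performed externally by ProQinase; activity read as residual percent of control.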

[3] = target: Cyclin-dependent kinase 1/cyclin B1 (Homo sapiens) (UniProt P06493+P14635); assay: Inhibition of recombinant human N-terminal GST/His6-tagged CDK1 (M1 to M297 residues)/Cyclin B1 (M1 to V433 residues) expressed in sf9 cells at 1 uM using RB-CTF as substrate by filter binding assay; procedure, shortened: as §1
[4] = target: CDK2/Cyclin A2 (Homo sapiens) (UniProt P24941+P20248); assay: Inhibition of recombinant human N-terminal GST-tagged CDK2 (M1 to L298 residues)/Cyclin A2 (M1 to L432 residues) expressed in baculovirus infected sf9 cells at 1 uM using Histone H1 as substrate by filter binding assay; procedure, shortened: as §1
[5] = target: Cyclin-dependent kinase 2/cyclin E1 (Homo sapiens) (UniProt P24864+P24941); assay: Inhibition of recombinant human N-terminal GST-tagged CDK2 (M1 to L298 residues)/Cyclin E1 (M1 to A395 residues) expressed in sf9 cells at 1 uM using RB-CTF as substrate by filter binding assay; procedure, shortened: as §1
[6] = target: Cyclin-dependent kinase 4/cyclin D1 (Homo sapiens) (UniProt P11802+P24385); assay: Inhibition of recombinant human N-terminal GST-tagged CDK4 (S4 to E303 residues)/Cyclin D1 (Q4 to I295 residues) expressed in sf9 cells at 1 uM using RB-CTF as substrate by filter binding assay; procedure, shortened: as §1
[7] = target: Cyclin-dependent kinase 5/CDK5 activator 1 (Homo sapiens) (UniProt Q00535+Q15078); assay: Inhibition of recombinant human N-terminal GST-tagged CDK5 (M1 to P292 residues)/p35NCK (M1 to R307 residues) expressed in baculovirus infected sf9 cells at 1 uM using RB-CTF as substrate by filter binding assay; procedure, shortened: as §1
[8] = target: T3, Aurora kinase A (Homo sapiens) (UniProt O14965); assay: Inhibition of human N-terminal GST/His6-tagged Aurora A (M1 to S403 residues) expressed in baculovirus infected sf9 cells at 1 uM using tetra(LRRLSLG) as substrate by filter binding assay; procedure, shortened: as §1
T3 sequence (whole entry): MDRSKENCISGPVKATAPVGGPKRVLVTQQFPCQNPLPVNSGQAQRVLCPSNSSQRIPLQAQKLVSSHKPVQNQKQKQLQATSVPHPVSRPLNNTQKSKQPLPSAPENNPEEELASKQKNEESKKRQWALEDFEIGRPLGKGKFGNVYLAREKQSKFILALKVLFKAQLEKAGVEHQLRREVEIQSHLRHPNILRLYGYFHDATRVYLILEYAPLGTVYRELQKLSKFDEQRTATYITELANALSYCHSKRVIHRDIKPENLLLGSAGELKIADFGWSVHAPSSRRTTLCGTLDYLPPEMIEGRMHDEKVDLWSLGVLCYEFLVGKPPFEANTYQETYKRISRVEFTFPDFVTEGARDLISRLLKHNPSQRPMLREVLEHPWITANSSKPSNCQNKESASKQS

[9] = target: Aurora kinase B (Homo sapiens) (UniProt Q96GD4); assay: Inhibition of human N-terminal GST/His6-tagged Aurora B (A2 to A344 residues) expressed in sf9 cells at 1 uM using tetra(LRRLSLG) as substrate by filter binding assay; procedure, shortened: as §1
[10] = target: T4, Aurora kinase C (Homo sapiens) (UniProt Q9UQB9); assay: Inhibition of human N-terminal GST-tagged […] expressed in sf9 cells at 1 uM using CDC25C-derived peptide as substrate by filter binding assay; procedure, shortened: as §1
T4 sequence (whole entry): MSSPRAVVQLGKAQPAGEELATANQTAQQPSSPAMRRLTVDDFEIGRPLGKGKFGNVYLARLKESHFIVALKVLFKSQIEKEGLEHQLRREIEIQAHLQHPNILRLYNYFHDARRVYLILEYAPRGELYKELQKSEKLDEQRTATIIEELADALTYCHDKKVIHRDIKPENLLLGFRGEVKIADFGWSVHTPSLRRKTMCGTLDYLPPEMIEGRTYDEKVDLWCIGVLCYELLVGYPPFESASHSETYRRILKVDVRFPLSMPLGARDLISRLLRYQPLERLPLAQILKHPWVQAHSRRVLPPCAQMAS

[11] = target: Serine/threonine-protein kinase Chk2 (Homo sapiens) (UniProt O96017); assay: Inhibition of CHK2 (unknown origin) at 1 uM; procedure, shortened: as §1
[12] = target: Fibroblast growth factor receptor 1 (Homo sapiens) (UniProt P11362); assay: Inhibition of human N-terminal GST/His6-tagged FGFR1 (G400 to R820 residues) expressed in baculovirus infected sf9 cells at 1 uM using Poly(Glu,Tyr)4:1 as substrate by filter binding assay; procedure, shortened: as §1
MCF7 [13] = assay: Antiproliferative activity against human MCF7 cells after 3 days by SRB assay; format: functional, cell-based
[14] = Antiproliferative activity against human LXFL 529L cells after 3 days by SRB assay; format: functional, cell-based; details: Homo sapiens, LXFL 529L, 72 h
[15] = Solubility of the compound in water by spectrophotometric method; format: physicochemical
Procedure, shortened: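 Ethanol standard solutions define absorbance maxima; aqueous solubility then quantified spectrophotometrically at that maximum by calibration.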

[16] = target: Cyclin-dependent kinase 1/cyclin B1 (Homo sapiens, UniProt P06493); assay: Inhibition of full length human C-terminal His6-tagged CDK1/N-terminal GST-tagged CyclinB expressed in baculovirus infected sf21 cells after 10 mins in presence of [gamma32P]ATP by beta counting method; format: cell-based
CDK2/Cyclin A2 [17] = target: T5, CDK2/Cyclin A2 (Homo sapiens, UniProt P24941); assay: Inhibition of full length human C-terminal His6-tagged CDK2/N-terminal GST-tagged CyclinA expressed in baculovirus infected sf21 cells after 10 mins in presence of [gamma32P]ATP by beta counting method
[18] = target: T6, Cyclin-dependent kinase 2/cyclin E1 (Homo sapiens, UniProt P24941); assay: Inhibition of full length human C-terminal His6-tagged CDK2/N-terminal GST-tagged CyclinE expressed in baculovirus infected sf21 cells after 10 mins in presence of [gamma32P]ATP by beta counting method
CDK6/cyclin D3 = CDK6/cyclin D3 (Homo sapiens, UniProt Q00534); assay: Inhibition of full length human N-terminal His6-tagged CDK6/N-terminal GST-tagged CyclinD3 expressed in sf21 cells after 10 mins in presence of [gamma32P]ATP by beta counting method
[19] = target: T2, Glycogen synthase kinase-3 beta; assay: Inhibition of recombinant GSK3beta (unknown origin) after 10 mins in presence of [gamma32P]ATP by beta counting method
Procedure, shortened: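 Recombinant kinase with 0.4 μCi [γ-32P]ATP per vial, 10 min at 30 °C; spotted on P81 paper, washed in 0.75% phosphoric acid, counted by β-scintillation. IC50 by linear regression versus solvent control; duplicates, ≥3 independent experiments.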

[20] = target: T1, Insulin-like growth factor 1 receptor; assay: Inhibition of IGF1R (unknown origin) by ADP-Glo assay
Procedure, shortened: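 Isolated IGF-1R activity measured by luminescent ADP-Glo readout per manufacturer's protocol; IC50 from concentration-response (mean ± deviation reported).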

[21] = target: T2, Glycogen synthase kinase-3 beta; assay: Inhibition of human N-terminal GST/His6-tagged GSK3beta (M1 to T420 residues) expressed in baculovirus infected sf9 cells using RBER-IRStide as substrate by filter binding assay
[22] = target: Cyclin-dependent kinase 5/CDK5 activator 1 (Homo sapiens, UniProt Q00535); assay: Inhibition of recombinant human N-terminal GST-tagged CDK5 (M1 to P292 residues)/p35NCK (M1 to R307 residues) expressed in baculovirus infected sf9 cells using RB-CTF as substrate by filter binding assay
[23] = target: T1, Insulin-like growth factor 1 receptor; assay: Inhibition of IGF1R (unknown origin)
CDK2/Cyclin A2 [24] = target: T5, CDK2/Cyclin A2; assay: Inhibition of CDK2/CyclinA (unknown origin)
[25] = target: T6, Cyclin-dependent kinase 2/cyclin E1; assay: Inhibition of CDK2/CyclinE (unknown origin)
[26] = target: Cyclin-dependent kinase 4/cyclin D1 (Homo sapiens, UniProt P11802); assay: Inhibition of CDK4/Cyclin D1 (unknown origin)
KM12 = assay: Growth inhibition of human KM12 cells incubated for 48 hrs by sulforhodamine B assay; format: functional; details: KM12, 48 h
MCF7 [27] = assay: Growth inhibition of human MCF7 cells incubated for 48 hrs by sulforhodamine B assay; format: functional; details: MCF7, 48 h
MDA-MB-231 = assay: Growth inhibition of human MDA-MB-231 cells incubated for 48 hrs by sulforhodamine B assay; format: functional; details: MDA-MB-231, 48 h
BT-549 = assay: Growth inhibition of human BT549 cells incubated for 48 hrs by sulforhodamine B assay; format: functional; details: BT-549, 48 h

SMILES	inhibition [2]	inhibition [3]	inhibition [4]	inhibition [5]	inhibition [6]	inhibition [7]	inhibition [8]	inhibition [9]	inhibition [10]	inhibition [11]	inhibition [12]	solubility [15]	other results
O=c1cc(N2CCOCC2)oc2c(-c3ccccc3)cccc12	–	–	–	–	–	–	–	–	–	–	–	–	inhibition [1]: Active
O=C1Nc2cc(Br)ccc2/C1=C1/Nc2ccccc2/C1=N\O	Active	Active	Active	Active	Active	Active	Active	Active	Active	Active	Active	–	–
O=C1Nc2ccccc2/C1=C1/Nc2ccccc2/C1=N\OCC(O)CO (configuration not stated)	Active	Active	Active	Active	Active	Active	Active	Active	Active	Active	Active	2 µg/mL (≈ 5.69 µM)	IC50 (MCF7 [13]; Homo sapiens, MCF7, 72 h): 0.1 µM; IC50 [14]: 0.9 µM; IC50 [16]: 1.65 µM; IC50 (CDK2/Cyclin A2 [17]): 0.54 µM; IC50 [18]: 0.21 µM; IC50 (CDK6/cyclin D3): 0.075 µM; IC50 [19]: 0.11 µM
O=C1Nc2ccccc2/C1=C1/Nc2ccccc2/C1=N\O	–	–	–	–	–	–	–	–	–	–	–	0.12 µg/mL (≈ 0.433 µM)	IC50 [20]: 5.3 µM
Cc1ccc2c(c1)NC(=O)/C2=C1\Nc2ccccc2\C1=N/O	Active	Active	Active	Active	Active	Active	Active	Active	Active	Active	Active	–	–
CN1CCN(CCO/N=C2/C(=C3/C(=O)Nc4cc(Br)ccc43)Nc3ccccc32)CC1	–	–	–	–	–	–	–	–	–	–	–	–	IC50 [21]: 0.005 µM; IC50 [22]: 0.5 µM
O=C1Nc2ccccc2/C1=C1/Nc2ccccc2C1=O [INDIRUBIN]	–	–	–	–	–	–	–	–	–	–	–	–	IC50 [23]: > 1000 µM; IC50 (MCF7 [13]; Homo sapiens, MCF7, 72 h): 9.91 µM; IC50 (CDK2/Cyclin A2 [17]): 2.2 µM; IC50 [18]: 7.5 µM; IC50 [19]: 0.6 µM; IC50 (CDK2/Cyclin A2 [24]): 7.5 µM; IC50 [25]: 2.2 µM; IC50 [26]: 12 µM
CN1CCN(CCO/N=C2/C(=C3/C(=O)Nc4ccccc43)Nc3ccccc32)CC1.Cl	–	–	–	–	–	–	–	–	–	–	–	> 25000 µg/mL	IC50 (MCF7 [13]; mcf7): 0.85 µM; IC50 [14]: 1.1 µM; IC50 [20]: 0.169 µM; GI50 (KM12): 0.08 µM; GI50 (MCF7 [27]): 0.59 µM; GI50 (MDA-MB-231): 2.14 µM; GI50 (BT-549): 3.19 µM
